High-throughput results from PubChem BioAssay.
CRFBP-R2 block: CRF-BP/CRF-R2 complex antagonism. HEK293 CRF-R2/CRF-BP, CRF-induced calcium fluorescence. inhibition, % at 11.8 µM. 350,000 tested, 0.59% active;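 active = inhibition of the ligand-induced calcium signal above about 50% at the single tested concentration, limit read from the data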
CRFR2-BP ag: agonists of human CRF-binding protein/CRF-R2 receptor complex; HEK293 CRF-R2/CRF-BP, calcium dye fluorescence (FLIPR); percent of saturating CRF peptide response; activation, % at 13.2 µM; 350,000 tested, 0.46% active; AID 588473;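 active = activation of at least 50%, plus an integration ratio under a set limit after plate pattern correction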
cardiac RTF act: increases calcium sensitivity of human cardiac regulated thin filaments. AID 493008. activation, % at 7.2 µM. 340,000 tested, 0.24% active. IANBD-labeled TnC RTF fluorescence at EC20 calcium; 0% EC20 calcium, 100% full calcium. P19429+P45379;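 active = activation above the mean over all tested compounds plus 3 SD, cut at about 30% in these data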;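 note: rise in fluorescence read as greater calcium sensitivity of cardiac thin filaments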
RTF Ca sens inh: cardiac RTF calcium desensitization. AID 493244. 340,000 tested, 0.12% active. inhibition, % at 7.15 µM. IANBD-labeled cardiac RTF, Ca2+ fluorescence;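 active = inhibition above the mean inhibition of all tested compounds plus 3 SD, cut at about 17% in these data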;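 note: assay run at fixed EC70 calcium of 1.6 mM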
Tn6 DDE FP: DD(E)-Tn6 binding inhibition, primary FP screen | P02675 | inhibition, % at 8.3 µM | 370,000 tested, 0.21% active | Fibrin DD(E) TRITC-Tn6 fluorescence polarization displacement;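 active = inhibition above a per-campaign cutoff: mean of compounds within control limits plus 3 SD, cut at about 15% in these data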
Target sequence (P02675 whole entry, looked up): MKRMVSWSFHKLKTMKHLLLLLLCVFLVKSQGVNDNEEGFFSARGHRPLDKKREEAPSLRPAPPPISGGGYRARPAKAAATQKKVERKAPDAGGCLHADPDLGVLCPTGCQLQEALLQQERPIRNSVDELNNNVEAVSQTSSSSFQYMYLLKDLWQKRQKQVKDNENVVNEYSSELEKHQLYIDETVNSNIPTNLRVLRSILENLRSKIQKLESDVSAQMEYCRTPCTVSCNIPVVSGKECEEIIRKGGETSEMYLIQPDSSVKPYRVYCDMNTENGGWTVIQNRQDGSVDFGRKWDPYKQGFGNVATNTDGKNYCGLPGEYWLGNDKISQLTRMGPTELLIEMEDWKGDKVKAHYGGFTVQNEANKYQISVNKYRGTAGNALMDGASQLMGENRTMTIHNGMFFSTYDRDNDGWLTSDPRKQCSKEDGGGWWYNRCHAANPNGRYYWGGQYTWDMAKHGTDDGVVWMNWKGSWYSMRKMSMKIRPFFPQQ
Tn7 DDE FP: DD(E)-Tn7 binding inhibition, primary FP screen; FP displacement of FITC-Tn7 peptide from fibrin DD(E); 0% = median of compound wells per plate; inhibition, % at 8.3 µM; 370,000 tested, 0.13% active;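 active = inhibition above the mean of compounds falling within the control limits plus 3 SD of them, cut at about 14% in these data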
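Assay system: Fibrin-DD(E) protein isolated from polymerized human fibrin clots; read-out basis: percent inhibition; medium: Tris/NaCl/CaCl2 buffer, pH 7.8; signal: FP measurement; incubation: 10 min plus 3 h, room temperature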
Of the large screens only hits and unclear results are named; the others gave an inactive call. A selection: hits, their analogues and other compounds. The true share with any hit is near 1.4%.

OCCOCCN1CCN(C(=S)Nc2ccccc2)CC1	CRFBP-R2 block 70.4
N#Cc1ccc(/C=C2\CC3(OC(=O)C4CCCCC4)CCCN2C3)cc1 (stereo not given)	none (no result: CRFBP-R2 block, CRFR2-BP ag, cardiac RTF act, RTF Ca sens inh)
COc1ccc2ccccc2c1/C=N/NC(=O)c1cccc(Br)c1	none
Cc1cccc(-c2cccc3c4c([nH]c23)[C@@H]2C[C@H](N(C)C(=O)Nc3ccccc3)[C@H]([C@H](C)O)C(=O)N2CC4)c1	none (no result: CRFBP-R2 block, CRFR2-BP ag, cardiac RTF act, RTF Ca sens inh)
N#Cc1cccc(NC(=O)O[C@@H]2CC[C@@]34CCCN3C(=O)CCC[C@H]4C2)c1	none (no result: CRFBP-R2 block, CRFR2-BP ag, cardiac RTF act, RTF Ca sens inh)
Cc1ccc(N(C(=O)Cn2nnc(-c3cccs3)n2)C(C(=O)NC2CCCC2)c2ccncc2)cc1 (stereo not given)	none
Cc1ccc(C)c(NC(=O)C(=O)NCCCN2CCOCC2)c1	none
C/C=C(\C)C(=O)OC1CC(C)(C)C[C@H]2C3=CC[C@@H]4[C@@]5(C)CCC(O[C@@H]6O[C@@H](C(=O)O)[C@@H](O)C(O[C@@H]7OC[C@H](O)[C@@H](O)[C@@H]7O[C@@H]7OC(CO)C(O)[C@@H](O)[C@@H]7O)C6O[C@@H]6OC(CO)C(O)C(O)C6O)[C@@](C)(CO)[C@@H]5CC[C@]4(C)[C@]3(C)CC(O)[C@@]12CO (stereo not given in full)	CRFR2-BP ag 78.2
COc1cc(CCc2ccccc2)c(C(=O)O)c(O)c1CC=C(C)C	CRFBP-R2 block 61.3
CCn1c(CCNC(=O)c2ccc(Cl)cc2Cl)n[nH]c1=S	none
CC(C)(C)c1ccc(SCCc2cccnc2)cc1	CRFBP-R2 block 71.0
CC12CCC(C/C1=N\OC(=O)c1c(F)cccc1F)C2(C)C (stereo not given)	CRFBP-R2 block 95.3
COc1ccc(CC(=O)Cc2ccc(OC)c(OC)c2)cc1OC	Tn7 DDE FP 14 (no result: cardiac RTF act, RTF Ca sens inh)
COc1ccc(NC(=S)NC(=O)c2ccc3c(c2)OCCO3)cc1	none
C=CC(=O)NC1CCCCN(CC)C1=O (stereo not given)	none (no result: CRFBP-R2 block, CRFR2-BP ag, cardiac RTF act, RTF Ca sens inh)
COC(=O)c1ccc2c(c1)C(=O)/C(=C/c1ccc(O)cc1)O2	CRFR2-BP ag 76.7
Cc1cc(C)cc(NC(=O)O[C@@H]2CC[C@@]34CCCN3C(=O)CCC[C@H]4C2)c1	none (no result: CRFBP-R2 block, CRFR2-BP ag, cardiac RTF act, RTF Ca sens inh)
N#C/C(=C\c1ccc(N2CCOCC2)o1)C(=O)NC1CCCCC1	CRFR2-BP ag 96.0, cardiac RTF act 45.0
O=C(COc1ccc(Cl)cc1Cl)Nc1ccccc1NS(=O)(=O)c1cccs1	CRFBP-R2 block 50.6
COc1[nH]c(/N=C/c2ccccc2)c(C#N)c1C#N	cardiac RTF act 106, Tn6 DDE FP 38
COc1cccc(CN2CC(C(=O)NCc3ccc(Cl)s3)CCC2=O)c1 (stereo not given)	CRFBP-R2 block 63.2
Cc1ccccc1COc1ccc(/C(O)=C2/C(=O)C(=O)N(CCCn3ccnc3)C2c2ccco2)cc1 (stereo not given)	CRFBP-R2 block 54.4
Cc1onc(-c2ccccc2)c1C(=O)OCC(=O)c1ccc(F)cc1	none (no result: cardiac RTF act, RTF Ca sens inh)
O=S1(=O)c2ccc(N3CC[C@H](O)C3)cc2OCCCN1C1CC1	none (no result: CRFBP-R2 block, CRFR2-BP ag, cardiac RTF act, RTF Ca sens inh)
COC(=O)[C@]12C[C@H](CC(=O)NCC3CCCCC3)C(=O)N(Cc3ccco3)C1=C[C@H](C1CCCC1)O[C@@H]2C	none (no result: CRFBP-R2 block, CRFR2-BP ag, cardiac RTF act, RTF Ca sens inh)
COc1ccc(N2C(=O)CSC2c2ccc([N+](=O)[O-])cc2)cc1 (stereo not given)	CRFBP-R2 block 83.3
COC(=O)c1ccc(Cn2ccc3ccc(-c4ccc5ccn(C(=O)c6ccccc6C)c5c4)cc32)cc1	none (no result: CRFBP-R2 block, CRFR2-BP ag, cardiac RTF act, RTF Ca sens inh)
CCOC(=O)C1C(C)=CC(=O)CC1c1ccco1 (stereo not given)	CRFBP-R2 block 67.5
O=C(O)CN1C(=O)/C(=C/c2ccc(SCc3ccccc3)o2)SC1=S	cardiac RTF act 35.2
CCC(C(=O)NCCN1CCOCC1)n1c2ccccc2c2nc(=O)cc(C)n21 (stereo not given)	CRFBP-R2 block 51.5
O=C(CN1CCc2onc(-c3ccc(-n4cc(C5=CCCCC5)nn4)cc3)c2C1=O)N1CCOCC1	none (no result: CRFBP-R2 block, CRFR2-BP ag, cardiac RTF act, RTF Ca sens inh)
COc1cc(/C=C2\SC(=S)N(NC(=O)c3cccnc3)C2=O)ccc1O	none
Cc1cc(C)c(NC(=O)/C(=C/c2ccccc2)c2ccccc2)c(C)c1	CRFBP-R2 block 66.9
COc1ccccc1-c1c(NC(=O)C(C)C)n(C)c2ccccc2c1=O	CRFBP-R2 block 105.7
COc1ccc2cc3[n+](cc2c1O)CCc1cc2c(cc1-3)OCO2	none (no result: CRFBP-R2 block, CRFR2-BP ag, cardiac RTF act, RTF Ca sens inh)
Fc1cccc(CNC2CCC23CCC(c2ccccc2)CC3)c1 (stereo not given)	none (no result: CRFBP-R2 block, CRFR2-BP ag, cardiac RTF act, RTF Ca sens inh)
CCN(CC)c1ccc2c(c1)oc(=O)c1c(Cl)cc(=O)oc12	CRFR2-BP ag 222.9, cardiac RTF act 199.9 (no result: Tn6 DDE FP, Tn7 DDE FP)
CN[C@H]1C[C@H]2c3cc(-c4ccc5c(c4)OCO5)ccc3CCN2C[C@H]1[C@H](C)O	none (no result: CRFBP-R2 block, CRFR2-BP ag, cardiac RTF act, RTF Ca sens inh)
